Shown are actives, neighbours in structure and some others; about 3% of the full set was active somewhere.
UBC13 polyUb: inhibitors of human UBC13 polyubiquitin chain formation | inhibition, % at 20 µM | P61088 | TR-FRET | 0.47% of 330,000 active; in the data active means inhibition above about 45%, passing the limit was not always enough
Target sequence (P61088 whole entry, looked up): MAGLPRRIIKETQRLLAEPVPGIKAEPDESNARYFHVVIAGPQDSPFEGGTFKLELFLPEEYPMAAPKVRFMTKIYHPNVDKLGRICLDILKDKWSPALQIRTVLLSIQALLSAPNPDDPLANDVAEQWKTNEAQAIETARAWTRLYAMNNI
SENP8 block-1: inhibitors of human SENP8 protease | purified SENP8, Z-RLRGG-aminoluciferin cleavage, luminescence | inhibition, % at 10 µM | 1.2% of 330,000 active; in the data active means inhibition above about 50%
Target sequence (Q96LD8 whole entry, looked up): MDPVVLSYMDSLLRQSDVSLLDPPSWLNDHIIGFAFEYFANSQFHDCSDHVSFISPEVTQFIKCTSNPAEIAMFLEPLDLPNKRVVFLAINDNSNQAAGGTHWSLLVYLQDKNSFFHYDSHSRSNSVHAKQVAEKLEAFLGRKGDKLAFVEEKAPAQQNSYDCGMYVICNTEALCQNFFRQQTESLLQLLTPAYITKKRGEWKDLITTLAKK
SENP8 block-2: SENP8 (human) protease inhibition. recombinant SENP8, Nedd8 substrate fluorescence. inhibition, % at 20 µM. 0.64% of 360,000 active; in the data active means inhibition mostly above about 40%, no sharp cut-off; inactive means mostly below about 27%
SENP6 block: inhibitors of human SENP6 protease | inhibition, % at 10 µM | AID 2599 | Q9GZR1 | 1.8% of 330,000 active | Recombinant SENP6 catalytic domain, aminoluciferin luminescence;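 active means inhibition above about 50% at the single tested dose, limit read from the data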
SENP7 inh: inhibitors of human SENP7 protease; Q9BQF6; recombinant SENP7, Z-RLRGG-aminoluciferin luminescence, 40 min; inhibition, % at 5 µM; 1.5% of 330,000 active;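 active means inhibition above about 50% at the single test dose, limit read from the data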
Apaf1 inhib: human Apaf-1 inhibition | inhibition, % at 20 µM | O14727 | reconstituted apoptosome caspase-3 activity, DEVD-Rh110 fluorescence | 0.71% of 330,000 active | AID 489030; active means inhibition of at least 40% at 20 µM
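Assay system: Apoptosome proteins | Medium: pH 7.5 Hepes buffer with CHAPS, BSA, DTT | Also added: Cytochrome c and DEVD-Rh110 substrate | Times: 30 min plus 50 min, RT | Detection: Rhodamine 110 fluorescence at Ex 480/Em 540 nm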
SENP8 conf: human SENP8 inhibition, confirmed. Recombinant SENP8, Z-RLRGG-aminoluciferin luminescence, 60 min. inhibition, % at 12.5 µM. 40% of 6,200 active. shares compounds with SENP7 inh;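 active means mean inhibition across replicates above about 50%, limit read from the data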
SENP6 confirm: confirmation of human SENP6 protease inhibitors. shares compounds with SENP7 inh. recombinant SENP6, Z-RLRGG-aminoluciferin luminescence. inhibition, % at 12.5 µM. 58% of 6,200 active
SENP7 confirm: confirmation of human SENP7 protease inhibitors. 69% of 6,200 active. AID 488917. recombinant SENP7, Z-RLRGG-aminoluciferin luminescence, 40 min. inhibition, % at 12.5 µM. shares compounds with SENP7 inh
Casp3 select: caspase-3 inhibition (SENP selectivity assay); shares compounds with SENP7 inh; purified caspase-3, Z-DEVD-aminoluciferin luminescence, 60 min; inhibition, % at 12.5 µM; 60% of 6,200 active;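 active means mean inhibition above about 50%, limit read from the data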
Target sequence (P42574 28-227 limits assumed): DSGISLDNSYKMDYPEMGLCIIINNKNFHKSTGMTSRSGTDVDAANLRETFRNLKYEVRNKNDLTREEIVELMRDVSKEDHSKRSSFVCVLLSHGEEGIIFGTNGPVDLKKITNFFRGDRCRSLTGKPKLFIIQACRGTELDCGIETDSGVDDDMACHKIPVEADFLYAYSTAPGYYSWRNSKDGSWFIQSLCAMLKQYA
SENP luc ctr: counter-screen for SENP inhibitors: luminescence interference | 39% of 6,200 active | shares compounds with SENP7 inh | inhibition, % at 12.5 µM | Pre-incubated SENP8/Z-RLRGG-aminoluciferin, luciferase luminescence interference;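 active means mean inhibition above about 50% when retested at one dose, limit read from the data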
Each line names hits and unclear results; the compound was inactive in the other large screens (follow-up assays come after a bar, where shown).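 How the source made its calls, unless noted: active means mean inhibition above about 50% in the one-dose retest (limit read from the data); inactive means the rest.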

c1ccc(CN2CCOCC2)cc1	SENP7 inh 87 | SENP8 conf inactive | SENP6 confirm inactive | SENP7 confirm inactive | Casp3 select inactive | SENP luc ctr inactive
CCOc1cccc(-c2cnc3cccnn23)c1	none (no result: UBC13 polyUb, SENP8 block-1, SENP6 block, SENP7 inh, Apaf1 inhib)
COCOCCn1cc(CN2CCS(=O)(=O)N(Cc3ccc(-c4ccc(F)cc4)cc3)C(CC(C)C)C2=O)nn1 (stereo not given)	none (no result: UBC13 polyUb, SENP8 block-1, SENP6 block, SENP7 inh, Apaf1 inhib)
C[C@H](NC(=O)[C@@H]1CCCN1C(=O)[C@@H]1CCCN1C(=O)c1cccc2ccccc12)c1ccccc1	none (no result: UBC13 polyUb, SENP8 block-1, SENP6 block, SENP7 inh, Apaf1 inhib)
COC(=O)c1sccc1N/N=C/c1cccc(Oc2ccccc2)c1	SENP8 block-1 95, SENP6 block 63, SENP7 inh 97 | SENP8 conf inactive | SENP6 confirm 53 | SENP7 confirm inactive | Casp3 select 94 | SENP luc ctr inactive
CC(=C\c1ccccc1)/C=C1/SC(=S)N(CCC(=O)O)C1=O	SENP8 block-1 89, SENP6 block 91 | SENP8 conf inactive | SENP6 confirm 92 | SENP7 confirm 94 | Casp3 select 80 | SENP luc ctr 51
COc1cc(/C=C(/C#N)c2nc3ccccc3[nH]2)ccc1OC(=O)c1ccco1	SENP8 block-1 78, SENP6 block 84, SENP7 inh 70 | SENP8 conf 52 | SENP6 confirm 70 | SENP7 confirm 99 | Casp3 select 84 | SENP luc ctr inactive
COc1ccc(C(=O)Nc2cc(OC)nc(OC)n2)cc1	SENP8 block-1 74, SENP6 block 87, SENP7 inh 83 | SENP8 conf 83 | SENP6 confirm 83 | SENP7 confirm 97 | Casp3 select 92 | SENP luc ctr 84
CCCN(CC(=O)NC(=O)NCc1ccccc1)CC(=O)Nc1ccc(F)c(F)c1F	none (no result: UBC13 polyUb, SENP8 block-1, SENP6 block, SENP7 inh, Apaf1 inhib)
COc1cccc(NC(=O)Nc2ccc3nc(C)c(C)nc3c2)c1	SENP6 block 53.8 | SENP8 conf inactive | SENP6 confirm inactive | SENP7 confirm 58.5 | Casp3 select 59.4 | SENP luc ctr inactive
Clc1c(-c2ccccc2)nc2ccccn12	SENP8 block-1 55, SENP6 block 65, SENP7 inh 54 | SENP8 conf inactive | SENP6 confirm inactive | SENP7 confirm 80 | Casp3 select 66 | SENP luc ctr inactive
COc1cccc(S(=O)(=O)N(C)C[C@@H]2OCc3cnnn3CCCC(=O)N([C@@H](C)CO)C[C@@H]2C)c1	none (no result: UBC13 polyUb, SENP8 block-1, SENP6 block, SENP7 inh, Apaf1 inhib)
c1ccc(-c2onc3cc4c(cc23)OCCO4)cc1	SENP8 block-1 78, SENP6 block 89, SENP7 inh 76 | SENP8 conf inactive | SENP6 confirm 92 | SENP7 confirm 101 | Casp3 select 86 | SENP luc ctr 92
COc1ccc(CN(C)C[C@@H]2OCc3cnnn3CCCC(=O)N([C@H](C)CO)C[C@H]2C)cc1	none (no result: UBC13 polyUb, SENP8 block-1, SENP6 block, SENP7 inh, Apaf1 inhib)
CC(=O)c1ccc(N/C=C/C(=O)c2ccc(Br)cc2)cc1	none
NC(c1ccccc1)c1csc(Nc2ccc(C(=O)c3ccccc3)cc2)n1 (stereo not given)	none (no result: UBC13 polyUb, SENP8 block-1, SENP6 block, SENP7 inh, Apaf1 inhib)
CCOc1cccc(C(=O)Nc2ccc3c(c2)OCCO3)c1	SENP6 block 69, SENP7 inh 65 | SENP8 conf 66 | SENP6 confirm 63 | SENP7 confirm 89 | Casp3 select 77 | SENP luc ctr 69
Cc1nc2nc(-c3ccccc3)cc(=O)n2[nH]1	SENP7 inh 55 | SENP8 conf 57 | SENP6 confirm 52 | SENP7 confirm 84 | Casp3 select 85 | SENP luc ctr 66
COc1ncccc1-c1nnn(-c2ccccc2)n1	SENP8 block-1 81, SENP6 block 84, SENP7 inh 87 | SENP8 conf 85 | SENP6 confirm 88 | SENP7 confirm 98 | Casp3 select 91 | SENP luc ctr 84
CC(C)CC1NC(=O)c2cc3ccccc3cc2-n2c1nc1ccc(F)cc1c2=O (stereo not given)	none (no result: UBC13 polyUb, SENP8 block-1, SENP6 block, SENP7 inh, Apaf1 inhib)
N#C/C(=C/c1ccc(Br)o1)C(N)=O	none
Cc1cc[n+](CC[n+]2ccc(C)cc2)cc1	none
COc1ccccc1C#CC1=CC(=O)CC(C)(C)C1	none (no result: UBC13 polyUb, SENP8 block-1, SENP6 block, SENP7 inh, Apaf1 inhib)
Cc1cc(C)c2[nH]c(O)c(N=NC3=NC(=O)CS3)c2c1	none
Cc1csc(NC(=O)c2ccc(C)c([N+](=O)[O-])c2)n1	none
CN1CCN(/N=C/c2ccc(-c3ccccc3)cc2)CC1	SENP8 block-1 78.6, SENP7 inh 83.5 | SENP8 conf 81.7 | SENP6 confirm 85.6 | SENP7 confirm 98.3 | Casp3 select 89.8 | SENP luc ctr 50.2
Cc1ccc(S(=O)(=O)CCSc2cccc(C(=O)Nc3ccccc3C(=O)O)c2)cc1	SENP8 block-1 65, SENP6 block 88 | SENP8 conf inactive | SENP6 confirm 76 | SENP7 confirm 92 | Casp3 select 60 | SENP luc ctr 85
O=[N+]([O-])c1ccc(N2CCCC2)cc1NCc1ccccc1	none
O=c1[nH]c(N/N=C/c2ccc(O)cc2)nc2ccccc12	SENP8 block-1 60.4, SENP6 block 75.2, SENP7 inh 51.0 | SENP8 conf inactive | SENP6 confirm 61.9 | SENP7 confirm 86.0 | Casp3 select 81.2 | SENP luc ctr 71.1
COc1ccc(C(=O)n2c(N)nc3ccccc32)cc1OC	none
FC(F)Oc1ccc(NC(=S)N2CCc3ccccc32)cc1	SENP6 block 50 | SENP8 conf inactive | SENP6 confirm inactive | SENP7 confirm inactive | Casp3 select inactive | SENP luc ctr inactive
Cc1csc(NC(=O)c2ccc3nc[nH]c3c2)n1	SENP8 block-1 68.6, SENP6 block 81.7, SENP7 inh 77.7 | SENP8 conf inactive | SENP6 confirm 75.2 | SENP7 confirm 94.6 | Casp3 select 88.4 | SENP luc ctr 73.9
COc1ccc(NC(=O)c2sc(NC(=O)COc3ccccc3)nc2C)cc1	SENP8 block-1 59, SENP6 block 68 | SENP8 conf inactive | SENP6 confirm 54 | SENP7 confirm 96 | Casp3 select 82 | SENP luc ctr inactive
CC(C)(C(=O)N1CCC1(C)C(=O)NS(=O)(=O)c1ccc(C#N)cc1)c1ccccc1 (stereo not given)	none (no result: UBC13 polyUb, SENP8 block-1, SENP6 block, SENP7 inh, Apaf1 inhib)
COc1cc(OC)cc(C(=O)N2CCN(S(=O)(=O)c3ccc4c(c3)OCCO4)CC2)c1	none (no result: UBC13 polyUb, SENP8 block-1, SENP6 block, SENP7 inh, Apaf1 inhib)
